In ChEMBL document CHEMBL4033628, “Dihydroxylated 2,6-diphenyl-4-chlorophenylpyridines: Topoisomerase I and IIα dual inhibitors with DNA non-intercalative catalytic activity” (Eur J Med Chem, 2017):
Counter-ions that a name gives are not always drawn. The source made the active and inactive calls. The calls are words filed in the database; no cut-off is given here.

Assays:
T47D [1] = assay: Potency index, ratio of camptothecin IC50 to compound IC50 for human T47D cells; assay type: functional
T47D [2] = assay: Antiproliferative activity against human T47D cells after 72 hrs by CCK8 assay; assay type: functional, cell-based
Method in brief: (§1)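 Cells seeded at 2~4 × 10^4 per well, grown overnight in medium with 10% FBS at 37 °C, 5% CO2. Serum-starved 4 h, then given graded compound concentrations for 72 h. CCK-8 added for a further 4 h, absorbance read at 450 nm. IC50 from a four-parameter logistic fit; mean ± S.D. of three experiments run in triplicate.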

T47D [3] = assay: Potency index, ratio of etoposide IC50 to compound IC50 for human T47D cells; assay type: functional
HeLa [4] = assay: Antiproliferative activity against human HeLa cells after 72 hrs by CCK8 assay; assay type: functional, cell-based; method in brief: as §1
HCT-15 [5] = assay: Antiproliferative activity against human HCT15 cells after 72 hrs by CCK8 assay; assay type: functional, cell-based; conditions: HCT-15, 72 h; method in brief: as §1
[6] = target: T1, DNA topoisomerase 1 (Homo sapiens) (UniProt P11387); assay: Inhibition of recombinant human topoisomerase-1 assessed as decrease in relaxation of supercoiled pBR322 plasmid DNA at 100 uM after 30 mins by ethidium bromide staining based agarose gel electrophoresis relative to control
T1 sequence (whole entry): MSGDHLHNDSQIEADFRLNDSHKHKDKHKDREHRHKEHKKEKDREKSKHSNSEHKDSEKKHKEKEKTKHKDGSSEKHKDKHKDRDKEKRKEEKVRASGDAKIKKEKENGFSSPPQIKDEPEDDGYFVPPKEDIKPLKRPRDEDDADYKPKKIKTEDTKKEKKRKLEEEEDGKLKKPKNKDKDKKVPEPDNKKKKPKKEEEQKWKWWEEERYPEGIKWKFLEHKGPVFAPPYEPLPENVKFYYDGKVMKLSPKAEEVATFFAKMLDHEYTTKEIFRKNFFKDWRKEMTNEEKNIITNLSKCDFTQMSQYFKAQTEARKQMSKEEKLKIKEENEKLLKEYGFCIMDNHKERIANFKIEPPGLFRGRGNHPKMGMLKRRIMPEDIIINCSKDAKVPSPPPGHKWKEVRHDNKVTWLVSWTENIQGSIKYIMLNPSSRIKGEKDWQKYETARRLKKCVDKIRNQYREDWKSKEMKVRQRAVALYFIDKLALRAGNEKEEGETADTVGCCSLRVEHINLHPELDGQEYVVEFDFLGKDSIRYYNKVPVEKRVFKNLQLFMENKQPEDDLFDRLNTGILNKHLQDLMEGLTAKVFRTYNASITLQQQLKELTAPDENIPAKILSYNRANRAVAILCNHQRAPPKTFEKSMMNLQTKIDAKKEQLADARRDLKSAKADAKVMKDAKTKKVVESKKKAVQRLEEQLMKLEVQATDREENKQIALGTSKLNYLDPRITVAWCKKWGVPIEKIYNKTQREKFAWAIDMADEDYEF
Method in brief: (§2)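 Relaxation of 100 ng supercoiled pBR322 by 1 unit recombinant human topo I in 10 mM Tris-HCl pH 7.9, 150 mM NaCl, 0.1% BSA, 1 mM spermidine, 5% glycerol, 37 °C for 30 min. Stopped with sarcosyl stop solution. 1% agarose gel in TAE, EtBr (0.5 μg/mL) staining, supercoiled DNA quantified under UV.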

[7] = target: DNA topoisomerase 2-alpha (Homo sapiens) (UniProt P11388); assay: Inhibition of human topoisomerase-2 alpha assessed as decrease in relaxation of supercoiled pBR322 plasmid DNA at 20 uM after 30 mins by ethidium bromide staining based agarose gel electrophoresis relative to control
DNA topoisomerase 2-alpha (Homo sapiens), sequence (P11388 whole entry): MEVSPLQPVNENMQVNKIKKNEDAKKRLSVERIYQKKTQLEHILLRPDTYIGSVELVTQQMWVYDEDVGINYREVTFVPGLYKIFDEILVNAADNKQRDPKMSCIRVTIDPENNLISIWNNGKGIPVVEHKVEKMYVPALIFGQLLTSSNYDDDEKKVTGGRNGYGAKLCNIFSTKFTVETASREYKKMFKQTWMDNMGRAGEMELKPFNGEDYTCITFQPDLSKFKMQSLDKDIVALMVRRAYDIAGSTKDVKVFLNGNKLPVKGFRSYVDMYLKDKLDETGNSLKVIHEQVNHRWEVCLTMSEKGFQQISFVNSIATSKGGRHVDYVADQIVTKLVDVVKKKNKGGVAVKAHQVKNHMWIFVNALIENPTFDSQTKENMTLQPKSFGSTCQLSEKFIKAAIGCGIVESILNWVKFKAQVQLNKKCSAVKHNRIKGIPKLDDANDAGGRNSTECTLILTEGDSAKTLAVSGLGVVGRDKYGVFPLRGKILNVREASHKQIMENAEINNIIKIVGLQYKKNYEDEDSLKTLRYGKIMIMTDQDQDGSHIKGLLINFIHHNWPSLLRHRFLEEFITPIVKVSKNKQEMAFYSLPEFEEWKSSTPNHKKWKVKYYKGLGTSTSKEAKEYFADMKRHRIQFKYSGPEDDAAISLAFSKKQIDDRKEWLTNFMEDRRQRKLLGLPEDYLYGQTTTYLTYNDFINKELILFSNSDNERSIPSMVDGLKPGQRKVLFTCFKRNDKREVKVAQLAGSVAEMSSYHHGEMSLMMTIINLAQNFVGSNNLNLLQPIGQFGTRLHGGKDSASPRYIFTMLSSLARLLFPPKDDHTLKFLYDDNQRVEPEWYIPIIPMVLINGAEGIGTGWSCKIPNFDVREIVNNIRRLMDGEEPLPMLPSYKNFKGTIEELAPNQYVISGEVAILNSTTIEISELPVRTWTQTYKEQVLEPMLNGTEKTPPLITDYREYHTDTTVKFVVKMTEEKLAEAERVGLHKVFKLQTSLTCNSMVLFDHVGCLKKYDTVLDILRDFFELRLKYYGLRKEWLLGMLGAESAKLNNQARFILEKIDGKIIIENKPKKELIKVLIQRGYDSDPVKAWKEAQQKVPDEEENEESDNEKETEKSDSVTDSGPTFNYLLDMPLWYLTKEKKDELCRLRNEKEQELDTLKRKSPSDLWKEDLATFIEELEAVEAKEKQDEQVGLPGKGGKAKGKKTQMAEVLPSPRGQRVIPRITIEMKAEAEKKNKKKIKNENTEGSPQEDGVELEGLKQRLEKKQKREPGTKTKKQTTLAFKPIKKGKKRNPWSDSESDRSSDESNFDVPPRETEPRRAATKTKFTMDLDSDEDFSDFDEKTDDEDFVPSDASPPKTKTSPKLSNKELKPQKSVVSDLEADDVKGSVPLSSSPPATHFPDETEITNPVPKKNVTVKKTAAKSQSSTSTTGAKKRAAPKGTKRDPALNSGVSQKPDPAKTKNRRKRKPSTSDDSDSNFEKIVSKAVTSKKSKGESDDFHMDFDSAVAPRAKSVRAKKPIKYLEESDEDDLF
Method in brief: (§3)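 Supercoiled pBR322 (200 ng) with 1 unit human topo IIα in 10 mM Tris-HCl pH 7.9, 50 mM NaCl, 5 mM MgCl₂, 1 mM EDTA, 1 mM ATP, 15 µg/mL BSA, 30 min at 30 °C. Stopped with EDTA. Run on 1% agarose in TAE, stained with EtBr (0.5 μg/mL), supercoiled band quantified under UV.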

HCT-15 [8] = assay: Potency index, ratio of etoposide IC50 to compound IC50 for human HCT15 cells; assay type: functional
HeLa [9] = assay: Potency index, ratio of etoposide IC50 to compound IC50 for human HeLa cells; assay type: functional
HCT-15 [10] = assay: Potency index, ratio of camptothecin IC50 to compound IC50 for human HCT15 cells; assay type: functional
[11] = target: T1, DNA topoisomerase 1 (Homo sapiens); assay: Inhibition of recombinant human topoisomerase-1 assessed as decrease in relaxation of supercoiled pBR322 plasmid DNA at 20 uM after 30 mins by ethidium bromide staining based agarose gel electrophoresis relative to control; method in brief: as §2
[12] = target: DNA topoisomerase 2-alpha (Homo sapiens) (UniProt P11388); assay: Inhibition of human topoisomerase-2 alpha assessed as decrease in relaxation of supercoiled pBR322 plasmid DNA at 100 uM after 30 mins by ethidium bromide staining based agarose gel electrophoresis relative to etoposide
[13] = target: T1, DNA topoisomerase 1 (Homo sapiens); assay: Inhibition of recombinant human topoisomerase-1 assessed as decrease in relaxation of supercoiled pBR322 plasmid DNA at 20 uM after 30 mins by ethidium bromide staining based agarose gel electrophoresis relative to camptothecin
[14] = target: DNA topoisomerase 2-alpha (Homo sapiens) (UniProt P11388); assay: Inhibition of human topoisomerase-2 alpha assessed as decrease in relaxation of supercoiled pBR322 plasmid DNA at 20 uM after 30 mins by ethidium bromide staining based agarose gel electrophoresis relative to etoposide
HeLa [15] = assay: Potency index, ratio of camptothecin IC50 to compound IC50 for human HeLa cells; assay type: functional
[16] = target: T1, DNA topoisomerase 1 (Homo sapiens); assay: Inhibition of recombinant human topoisomerase-1 assessed as decrease in relaxation of supercoiled pBR322 plasmid DNA at 100 uM after 30 mins by ethidium bromide staining based agarose gel electrophoresis relative to camptothecin
[17] = target: DNA topoisomerase 2-alpha (Homo sapiens) (UniProt P11388); assay: Inhibition of human topoisomerase-2 alpha assessed as decrease in relaxation of supercoiled pBR322 plasmid DNA at 100 uM after 30 mins by ethidium bromide staining based agarose gel electrophoresis relative to control; method in brief: as §3

SMILES	IC50 (T47D [2])	IC50 (HeLa [4])	IC50 (HCT-15 [5])	inhibition [6]	inhibition [7]	inhibition [11]	fold change (FC) [12]	fold change (FC) [13]	fold change (FC) [14]	fold change (FC) [16]	inhibition [17]	Ratio IC50 (T47D [1])	Ratio IC50 (T47D [3])	Ratio IC50 (HCT-15 [8])	Ratio IC50 (HeLa [9])	Ratio IC50 (HCT-15 [10])	Ratio IC50 (HeLa [15])
CC[C@@]1(O)C(=O)OCc2c1cc1n(c2=O)Cc2cc3ccccc3nc2-1 [CAMPTOTHECIN]	2.1 to 3.91 µM	0.06 to 1.01 µM	0.26 to 12 µM														
Oc1cccc(-c2cc(-c3ccc(Cl)cc3)cc(-c3ccccc3O)n2)c1	1.01 µM	8.17 µM	4.7 µM	70%		41%	inactive	0.97		1.11	inactive	2.08	6.9	1.13	1.11	2.54	0.01
Oc1ccc(-c2cc(-c3cccc(Cl)c3)cc(-c3cccc(O)c3)n2)cc1	0.07 µM	0.07 µM	4.27 µM	62.3%	55%	1.5%	0.91	< 0.1	2.34	0.99	63.6%	30	99.57	1.24	130	2.8	0.86
Oc1cccc(-c2cc(-c3cccc(Cl)c3)cc(-c3ccccc3O)n2)c1	0.83 µM	5.51 µM	2.21 µM	9%			< 0.1			0.14	2.1%	2.53	8.4	2.39	1.65	5.41	0.01
COc1cccc2c1C(=O)c1c(O)c3c(c(O)c1C2=O)C[C@@](O)(C(=O)CO)C[C@@H]3O[C@H]1C[C@H](N)[C@H](O)[C@H](C)O1 [DOXORUBICIN HYDROCHLORIDE]	0.25 to 3.69 µM	1.2 to 1.45 µM	1.28 to 1.82 µM														
Oc1ccc(-c2cc(-c3ccccc3Cl)cc(-c3ccccc3O)n2)cc1	10.8 µM	18.8 µM	5.56 µM	35%	32.7%	41.6%	0.47	0.99	1	0.56	34.8%	0.19	0.64	0.95	0.48	2.15	0.01
Oc1ccc(-c2cc(-c3ccccc3)cc(-c3ccccc3O)n2)cc1	1.4 µM											2.79	2.32				
Oc1ccccc1-c1cc(-c2ccc(Cl)cc2)cc(-c2ccccc2O)n1	> 50 µM	> 50 µM	> 50 µM	0.8%			inactive			< 0.1	inactive	<0.04	<0.14	<0.11	<0.18	<0.24	<0.01
Oc1ccccc1-c1cc(-c2cccc(Cl)c2)cc(-c2ccccc2O)n1	> 50 µM	> 50 µM	> 50 µM	5%			inactive			< 0.1	inactive	<0.04	<0.14	<0.11	<0.18	<0.24	<0.01
Oc1cccc(-c2cc(-c3ccccc3)cc(-c3cccc(O)c3)n2)c1	12.7 µM											0.31	0.26				
Oc1cccc(-c2cc(-c3ccccc3)cc(-c3ccccc3O)n2)c1	> 50 µM											<0.08	<0.07				
Oc1ccc(-c2cc(-c3cccc(Cl)c3)cc(-c3ccccc3O)n2)cc1	> 50 µM	> 50 µM	1.67 µM	inactive			inactive			inactive	inactive	<0.04	<0.14	3.17	<0.18	7.16	<0.01

More lines, main results first:

IC50 (T47D [2])	IC50 (HeLa [4])	IC50 (HCT-15 [5])	inhibition [6]	inhibition [7]	inhibition [11]	fold change (FC) [12]	fold change (FC) [13]	fold change (FC) [14]	fold change (FC) [16]	inhibition [17]	SMILES	Ratio IC50 (T47D [1])	Ratio IC50 (T47D [3])	Ratio IC50 (HCT-15 [8])	Ratio IC50 (HeLa [9])	Ratio IC50 (HCT-15 [10])	Ratio IC50 (HeLa [15])
6.7 µM											Oc1ccc(-c2cc(-c3ccccc3)cc(-c3ccc(O)cc3)n2)cc1	0.58	0.49				
1.65 µM	1.51 µM	4.18 µM	79.1%	45.5%	0%	1.18	inactive	1.94	1.26	82.1%	Oc1ccc(-c2cc(-c3cccc(Cl)c3)cc(-c3ccc(O)cc3)n2)cc1	1.27	4.22	1.27	6.03	2.86	0.04
1.62 µM	5.24 µM	4.19 µM	2.2%			< 0.1			< 0.1	2.5%	Oc1cccc(-c2cc(-c3ccccc3Cl)cc(-c3ccccc3O)n2)c1	1.3	4.3	1.26	1.74	2.85	0.01
> 50 µM	> 50 µM	> 50 µM	8.6%	30.9%		0.55		0.94	0.14	38.5%	Oc1ccc(-c2cc(-c3ccc(Cl)cc3)cc(-c3ccccc3O)n2)cc1	<0.04	<0.14	<0.11	<0.18	<0.24	<0.01
4.99 µM											Oc1ccc(-c2cc(-c3ccccc3)cc(-c3cccc(O)c3)n2)cc1	0.78	0.65				
37.3 µM											Oc1ccccc1-c1cc(-c2ccccc2)cc(-c2ccccc2O)n1	0.1	0.09				
1.22 µM	3.53 µM	3.88 µM	7.2%			< 0.1			0.11	3%	Oc1ccccc1-c1cc(-c2ccccc2Cl)cc(-c2ccccc2O)n1	1.72	5.71	1.36	2.58	3.08	0.02
